Measurements from different studies.
Each line is one published result; the experiments were not run side by side.
Target: Mitogen-activated protein kinase 7 (MAPK7, Homo sapiens, UniProt Q13164)

CC1CCCN1c1nccc(-c2cnn3ncccc23)n1 (stereo not shown) — remaining binding (binding; 1 µM): 100%
C[C@@H](c1ccc(-n2cnc3c(N)ncnc32)cc1)N1CCc2nn(C)c(Cc3ccccc3)c2C1=O — remaining binding (binding; competition with immobilised ligand; 0.1 µM): 89%
C[C@@]1(Cc2ccc(C#N)cc2)C(=O)N(c2cc(Cl)cc(Cl)c2)c2ncc(C(=O)NC3(c4nc(C5CCC5)no4)CC3)n21 — remaining binding (cell-free assay; competition with immobilised ligand; 1 µM): 100%
O=C(c1ccc(Nc2ncc(Cl)c(-c3cc4ccccc4s3)n2)cc1)N1CCC(N2CCCC2)CC1 — remaining binding (binding; competition with immobilised ligand; 1 µM): 60%
COc1ccc2c(O[C@@H]3C[C@H]4C(=O)N[C@]5(C(=O)O)CC5/C=C\CCCCC[C@H](NC(=O)OC5CCCC5)C(=O)N4C3)cc(-c3csc(NC(=O)C(C)C)n3)nc2c1C (stereo partly shown) — remaining binding (cell-free assay; competition with immobilised ligand; 1 µM): 100%
CN(CCCC(F)(F)F)c1nccc(-c2cnn3ncccc23)n1 — remaining binding (binding; 1 µM): 100%
O=C(Nc1c[nH]nc1C(=O)NC1CCNCC1)c1cc(F)cc(F)c1 — remaining binding (binding; competition with immobilised ligand; 1 µM): 83%
c1cnn2ncc(-c3ccnc(N4CCC45COC5)n3)c2c1 — remaining binding (binding; 1 µM): 87%
N#Cc1ccc(Nc2ccc3[nH]c(=O)[nH]c3c2)c(Cl)c1 — remaining binding (cell-free assay; competition with immobilised ligand; 1 µM): 100%
CN(C)c1ncc(F)c(-c2cnn3ncccc23)n1 — remaining binding (binding; 1 µM): 99%
COc1cc(C(=O)N2CCC(N3CCN(C)CC3)CC2)ccc1Nc1ncc2c(n1)N(C)c1ccccc1C(=O)N2C — remaining binding (binding; competition with immobilised ligand; 10 µM): 0.05%
N[C@@H]1CCN(c2nccc(-c3cnn4ncccc34)n2)C1 — remaining binding (binding; 1 µM): 100%
O=C(NCCCN1CCOCC1)c1ccc(Nc2nccc(-c3cc4ccccc4s3)n2)cc1 — remaining binding (binding; competition with immobilised ligand; 1 µM): 87%
COc1cnc(Nc2cccc(S(N)(=O)=O)c2)nc1N1CCN(c2ccccc2)C(=O)C1 — remaining binding (binding; competition with immobilised ligand; 1 µM): 100%
Cc1noc([C@H]2C[C@@H](c3ccc(C(F)(F)F)cc3)CN(C(=O)N3CCS(=O)(=O)C3)C2)n1 — remaining binding (cell-free assay; competition with immobilised ligand; 1 µM): 87%
C[C@H]1CCN(c2nccc(-c3cnn4ncccc34)n2)C1 — remaining binding (binding; 1 µM): 93%
CS(=O)(=O)N1CCCC(NC(=O)[C@H](CCC2CCCCC2)NC(=O)c2ccc(CNC(=O)c3cnc4ccccn34)cc2)C1 (stereo partly shown) — remaining binding (cell-free assay; competition with immobilised ligand; 0.1 µM): 94%
CNC(=O)[C@@H]1CC[C@@H](n2c(-c3ccc4cnccc4c3)nc3ccc(C(=O)NCc4cccc(C(N)=O)c4)cc32)C1 — remaining binding (binding; competition with immobilised ligand; 1 µM): 100%
CN(c1ccnc(CNc2nc(Nc3ccc4c(c3)CC(=O)N4)ncc2C(F)(F)F)n1)S(C)(=O)=O — remaining binding (cell-free assay; competition with immobilised ligand; 1 µM): 78%
Cc1cnc(Nc2ccc(C(=O)N3CCC(N4CCCC4)CC3)cc2)nc1-c1cc2ccccc2s1 — remaining binding (binding; competition with immobilised ligand; 1 µM): 21%
C=CC(=O)N1CCC(C(=O)NCC(=O)N2CCN(c3nc(-c4cnc(N)nc4C(F)F)nc(N4CCOCC4)n3)CC2)CC1 — remaining binding (binding; competition with immobilised ligand; 1 µM): 100%
Nc1ncc2c(n1)-c1c([nH]c3ccc(C#CC4CC4)cc13)CCCC2 — remaining binding (binding; competition with immobilised ligand; 1 µM): 85%
